“Also recorded” adds a separate entry of the source. Where two headings read alike, the source gives them in different places.
Tests used:
LTE4 in urine = test: Creatine-normalized urine LTE4 quantification; type: in vivo, human
In short: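 Urinary LTE₄ was normalised to creatinine. On Days 1 and 10, samples were a pre-dose spot, pooled 0–3, 3–6, 6–9 and 9–12 h collections, and spots at 24 and 36 h. Only pre-dose spots were taken on Days 3–9. Inhibition was related to plasma exposure after oral doses of 60–600 mg.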

[1] = Comparison of pharmacokinetics, Japanese versus non-Japanese subjects; type: in vivo, human; details: Day 10
In short: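 Day-10 Japanese multiple-dose pharmacokinetic parameters were compared with a prior Phase I non-Japanese study (MAD part). Parameters were log-transformed to give geometric mean ratios with 90% confidence intervals. Cmax and AUCτ were also normalised to 70 kg body weight. Six subjects per cohort.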

[2] = type: in vivo, human; details: for Tmax: median (range)
In short: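 Oral suspension given fasted (10 h overnight), 6 subjects per dose. Blood (2 mL, K₂-EDTA) was taken pre-dose and 0.5–48 h after the first and Day-10 doses. Day-10 urine was collected pre-dose and over 0–3, 3–6, 6–12 and 12–24 h. Analysis used validated methods and non-compartmental methods with actual sampling times. AUC was by log-linear trapezoidal rule.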

[3] = Clinical safety and tolerability in healthy Japanese subjects; type: in vivo, human
In short: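 Randomised, placebo-controlled: four cohorts of 8 (6 active, 2 placebo) received an oral amorphous suspension once on Day 1, then once daily on Days 3–10, fasted. Assessments were adverse events, vital signs, ECG, telemetry and routine clinical laboratory tests. They were taken before and at scheduled times after dosing and at follow-up 7–10 days after the final dose.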

[4] = Pharmacokinetics in healthy non-Japanese subjects; type: in vivo, human; details: for AUCτ, non-Japanese geometric mean, body weight normalized to 70 kg: Day 10
[5] = SMAD study, fasting and fed healthy volunteers; cited from earlier work
[6] = cited from earlier work
[7] = Japanese, 60 mg OD, Day 1, geometric mean (CV%)
[8] = Japanese, 60 mg OD, Day 10, geometric mean (CV%)
[9] = Japanese, 180 mg OD, Day 1, geometric mean (CV%)
[10] = Japanese, 180 mg OD, Day 10, geometric mean (CV%)
[11] = Japanese, 360 mg OD, Day 1, geometric mean (CV%)
[12] = Japanese, 360 mg OD, Day 10, geometric mean (CV%)
[13] = Japanese, 600 mg OD, Day 1, geometric mean (CV%)
[14] = Japanese, 600 mg OD, Day 10, geometric mean (CV%)

With `Cc1cc(-c2ccc(C(=O)[C@@H]3CCCC[C@H]3C(=O)Nc3cnn4c3C(=O)NCC4)cc2)n[nH]1` [AZD5718] the “time at which level of full LTE4 inhibition achieved” value (LTE4 in urine; Japanese, after the first dose, all doses) was 8 h, the “sustained reduction in LTE4 in urine” value (LTE4 in urine; Japanese, all doses) was “above 80%” and the “inhibition of LTE4 in urine after the first dose” value (LTE4 in urine; Japanese, all doses (60–600 mg)) was over 80%. For the same compound, the “time of maximum reduction in LTE4 in urine post-dose” value (LTE4 in urine; after first dose, both Japanese and non-Japanese subjects) was at most 12 h, the “urinary LTE4 inhibition versus AZD5718 exposure” value (LTE4 in urine; single and multiple doses, at plasma concentrations in the lower nM range) was over 80% and the “AUCτ GMR Japanese versus non-Japanese, % (90% CI)” value ([1]; 60 mg) was 82 (63–108) %. The “AUCτ GMR Japanese versus non-Japanese, % (90% CI), body weight normalized to 70 kg” value ([1]; 60 mg) was 72 (55–95) %, the “Cmax GMR Japanese versus non-Japanese, % (90% CI)” value ([1]; 60 mg) was 72 (54–97) % and the “Cmax GMR Japanese versus non-Japanese, % (90% CI), body weight normalized to 70 kg” value ([1]; 60 mg) was 63 (48–84) %. For the same compound, the “AUCτ GMR Japanese versus non-Japanese, % (90% CI)” value ([1]; 180 mg) was 131 (88–196) %, the “AUCτ GMR Japanese versus non-Japanese, % (90% CI), body weight normalized to 70 kg” value ([1]; 180 mg) was 101 (71–144) % and the “Cmax GMR Japanese versus non-Japanese, % (90% CI)” value ([1]; 180 mg) was 126 (82–195) %. For the same compound, the “Cmax GMR Japanese versus non-Japanese, % (90% CI), body weight normalized to 70 kg” value ([1]; 180 mg) was 97 (65–145) %, the “AUCτ GMR Japanese versus non-Japanese, % (90% CI)” value ([1]; 360 mg) was 124 (83–186) % and the “AUCτ GMR Japanese versus non-Japanese, % (90% CI), body weight normalized to 70 kg” value ([1]; 360 mg) was 102 (70–149) %. For the same compound, the “Cmax GMR Japanese versus non-Japanese, % (90% CI)” value ([1]; 360 mg) was 108 (72–162) %, the “Cmax GMR Japanese versus non-Japanese, % (90% CI), body weight normalized to 70 kg” value ([1]; 360 mg) was 89 (60–131) % and the “AUCτ GMR Japanese versus non-Japanese, % (90% CI)” value ([1]; 600 mg) was 118 (73–190) %. For the same compound, the “AUCτ GMR Japanese versus non-Japanese, % (90% CI), body weight normalized to 70 kg” value ([1]; 600 mg) was 104 (69–156) %, the “Cmax GMR Japanese versus non-Japanese, % (90% CI)” value ([1]; 600 mg) was 108 (66–178) % and the “Cmax GMR Japanese versus non-Japanese, % (90% CI), body weight normalized to 70 kg” value ([1]; 600 mg) was 95 (64–142) %. The “AUCτ, Japanese geometric mean, body weight normalized to 70 kg” value ([2]; 60 mg, Day 10) was 1056.0 nmol·h/L, the “AUCτ, Japanese geometric mean, body weight normalized to 70 kg” value ([2]; 180 mg, Day 10) was 5896.7 nmol·h/L and the “AUCτ, Japanese geometric mean, body weight normalized to 70 kg” value ([2]; 360 mg, Day 10) was 14,981.4 nmol∙h/L. For the same compound, the “AUCτ, Japanese geometric mean, body weight normalized to 70 kg” value ([2]; 600 mg, Day 10) was 25,893.0 nmol∙h/L, the Cmax ([2]; Japanese, 60 mg OD oral suspension, Day 1, geometric mean (CV%), n = 6) was 140 nM and the AUCτ [2, 7] was 862.9 (35.8) nmol∙h/L. For the same compound, the CL/F [2, 7] was 142.1 (33.5) L/h, the t½ [2, 7] was 10.1 (44.0) h and the Tmax ([2]; Japanese, 60 mg OD, Day 1) was 1.0 (1.0, 3.0) h. For the same compound, the AUCτ [2, 8] was 1140.5 (25.5) nmol∙h/L, the CL/F [2, 8] was 117.8 (25.5) L/h and the CLR [2, 8] was 0.8 (22.5) L/h. The Cmax [2, 8] was 159 nM, the t½ [2, 8] was 12.8 (47.0) h and the Tmax ([2]; Japanese, 60 mg OD, Day 10) was 2.0 (1.0, 3.0) h. For the same compound, the AUCτ [2, 9] was 4739.4 (33.3) nmol∙h/L, the CL/F [2, 9] was 82.2 (35.8) L/h and the Cmax [2, 9] was 1280 nM. The t½ [2, 9] was 8.5 (47.9) h, the Tmax ([2]; Japanese, 180 mg OD, Day 1) was 1.0 (0.5, 2.0) h and the AUCτ [2, 10] was 6724.5 (32.0) nmol∙h/L. For the same compound, the CL/F [2, 10] was 60.0 (32.0) L/h, the CLR [2, 10] was 0.8 (38.4) L/h and the Cmax [2, 10] was 1570 nM. The t½ [2, 10] was 8.6 (23.6) h, the Tmax ([2]; Japanese, 180 mg OD, Day 10) was 1.5 (1.0, 2.0) h and the AUCτ [2, 11] was 8971.1 (47.6) nmol∙h/L. For the same compound, the CL/F [2, 11] was 84.3 (51.7) L/h, the Cmax [2, 11] was 2200 nM and the t½ [2, 11] was 15.0 (100.5) h. The Tmax ([2]; Japanese, 360 mg OD, Day 1) was 1.0 (1.0, 2.1) h, the AUCτ [2, 12] was 15,847.3 (47.8) nmol∙h/L and the CL/F [2, 12] was 50.9 (47.8) L/h. For the same compound, the CLR [2, 12] was 0.9 (21.0) L/h, the Cmax [2, 12] was 3460 nM and the t½ [2, 12] was 10.5 (29.1) h. The Tmax ([2]; Japanese, 360 mg OD, Day 10) was 2.0 (1.0, 3.0) h, the AUCτ [2, 13] was 17,592.6 (39.9) nmol∙h/L and the CL/F [2, 13] was 74.1 (40.0) L/h. The Cmax [2, 13] was 5180 nM, the t½ [2, 13] was 7.4 (25.5) h and the Tmax ([2]; Japanese, 600 mg OD, Day 1) was 1.0 (1.0, 2.0) h. For the same compound, the AUCτ [2, 14] was 27,349.3 (48.8) nmol∙h/L, the CL/F [2, 14] was 49.1 (48.8) L/h and the CLR [2, 14] was 0.8 (16.8) L/h. The Cmax [2, 14] was 6150 nM, the t½ [2, 14] was 8.5 (35.1) h and the Tmax ([2]; Japanese, 600 mg OD, Day 10) was 1.0 (1.0, 2.0) h. For the same compound, the “Tmax (median) across doses” value ([2]; Japanese, 60–600 mg oral, fasted) was 1 to 2 h, the “accumulation in AUCτ” value ([2]; Japanese, Day 10 versus Day 1, all doses) was 32–77% and the “time to steady-state plasma concentrations” value ([2]; Japanese, once-daily dosing) was 3 to 4 days. The Cmax ([2]; read-out: Cmax, Japanese geometric mean, body weight normalized to 70 kg, 60 mg, Day 10) was 147 nM, the Cmax ([2]; read-out: Cmax, Japanese geometric mean, body weight normalized to 70 kg, 180 mg, Day 10) was 1370 nM and the Cmax ([2]; read-out: Cmax, Japanese geometric mean, body weight normalized to 70 kg, 360 mg, Day 10) was 3270 nM. The Cmax ([2]; read-out: Cmax, Japanese geometric mean, body weight normalized to 70 kg, 600 mg, Day 10) was 5820 nM, the serious adverse events ([3]; Japanese, 60, 180, 360, 600 mg) was “No serious AEs” and the “vital signs, ECG, telemetry, laboratory results” value ([3]; Japanese, all doses) was “no clinically significant trends”. The tolerability ([3]; Japanese, single and multiple oral doses 60, 180, 360, 600 mg) was “No clinically relevant safety and tolerability findings; also recorded: safe, well tolerated”, the “AUCτ, non-Japanese geometric mean, body weight normalized to 70 kg” value ([4]; 60 mg) was 1464.7 nmol·h/L and the “AUCτ, non-Japanese geometric mean, body weight normalized to 70 kg” value ([4]; 180 mg) was 5837.1 nmol·h/L. For the same compound, the “AUCτ, non-Japanese geometric mean, body weight normalized to 70 kg” value ([4]; 360 mg) was 14,647.6 nmol∙h/L, the “AUCτ, non-Japanese geometric mean, body weight normalized to 70 kg” value ([4]; 600 mg) was 24,956.5 nmol∙h/L and the Cmax ([4]; read-out: Cmax, non-Japanese geometric mean, body weight normalized to 70 kg, 60 mg, Day 10) was 232 nM. For the same compound, the Cmax ([4]; read-out: Cmax, non-Japanese geometric mean, body weight normalized to 70 kg, 180 mg, Day 10) was 1420 nM, the Cmax ([4]; read-out: Cmax, non-Japanese geometric mean, body weight normalized to 70 kg, 360 mg, Day 10) was 3680 nM and the Cmax ([4]; read-out: Cmax, non-Japanese geometric mean, body weight normalized to 70 kg, 600 mg, Day 10) was 6130 nM. For the same compound, the tolerability [5] was “well tolerated”, the “time to steady-state levels” value ([6]; SMAD study, once-daily dosing) was 2 to 3 days and the terminal half-life ([6]; SMAD study) was 10 h. The “AUCτ, non-Japanese geometric mean” value ([6]; non-Japanese, 60 mg multiple dosing, Day 10) was 1386.3 nmol·h/L, the “AUCτ, non-Japanese geometric mean” value ([6]; non-Japanese, 180 mg multiple dosing, Day 10) was 5128.4 nmol·h/L and the “AUCτ, non-Japanese geometric mean” value ([6]; non-Japanese, 360 mg multiple dosing, Day 10) was 12,764.7 nmol∙h/L. For the same compound, the “AUCτ, non-Japanese geometric mean” value ([6]; non-Japanese, 600 mg multiple dosing, Day 10) was 23,175.0 nmol∙h/L and the Cmax ([6]; read-out: Cmax, non-Japanese geometric mean, non-Japanese, 60 mg multiple dosing, Day 10) was 220 nM.

Reference: paper PMC8481180 (Clinical Drug Investigation, 2021)
